From PubChem BioAssay
TRPC6 act = mouse TRPC6 channel activators, primary screen, cell-based, HEK293, membrane potential dye; Short transient receptor potential channel 6 (Mus musculus), Q61143; B-score at 10 µM; HEK293-TRPC6 membrane potential dye fluorescence; hits give high values; actives 0.13% (n = 310,000); AID 2550, 2010;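 active means B-score of the integrated fluorescence ratio above library mean plus 3 SD, and starting fluorescence ratio within library mean plus 5 SD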;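 further: higher score means more depolarization so channel activation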
TRPC4 act = activators of mouse TRPC4 channel, primary screen, Fluo4 calcium, HEK293 TRPC4beta/mu-opioid cells | Fluo4 calcium fluorescence; hits give high values | actives 0.49% (n = 310,000) | B-score at 10 µM;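 active means B-score above 5 SD of library B-scores, and initial fluorescence ratio not above library mean plus 5 SD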;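 further: positive B-score marks a calcium rise read as TRPC4 activation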
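Material: TRPC4beta and mu-opioid receptor HEK293 stable cells | Incubation: 45 min room-temperature Fluo4 loading, 110 s read | Detection: Kinetic Fluo4 calcium fluorescence | Measure: Integrated baseline-normalised fluorescence ratio, converted to per-well B score | Benchmarks: Low control buffer alone, high control maximal DAMGO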
TRPC4 block = inhibitors of mouse TRPC4 channel, primary screen, Fluo4 calcium, HEK293 TRPC4beta/mu-opioid cells | Short transient receptor potential channel 4 (Mus musculus), Q9QUQ5 | DAMGO-evoked Fluo4 calcium flux; hits give low values | B-score at 10 µM | actives 0.39% (n = 300,000) | AID 2247, 2010;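 active means B-score over 3 SD under the library average, no early fluorescence shift, positive overall ratio signal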
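material = TRPC4beta/mu-opioid receptor HEK293 cell line | probe or stimulus = sequential submaximal and maximal DAMGO stimulation | compound dosing = one concentration per compound | measured by = Fluo4 Ca2+ flux fluorescence | evaluation = integrated fluorescence ratio relative to baseline, converted to per-well B score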
TRPC4 PAM = positive allosteric modulators of TRPC4, primary screen, cell-based, mouse TRPC4beta, HEK293 mu-opioid, Fluo-4 calcium. Short transient receptor potential channel 4 (Mus musculus), Q9QUQ5. DAMGO EC20, Fluo-4 Ca2+ flux; hits give high values. B-score at 10 µM. actives 0.42% (n = 310,000);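 active means B-score of calcium response area above 5 SD of library B-scores, with initial fluorescence ratio within 5 SD of library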;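 further: B-score of integrated fluorescence ratio over time as area under calcium response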
TRPC6 inhibitor = mouse TRPC6 channel inhibitors, primary screen, cell-based, HEK293, membrane potential dye; Short transient receptor potential channel 6 (Mus musculus), Q61143; ACh-evoked depolarization; hits give low values; B-score at 10 µM; actives 1.1% (n = 310,000); AID 2553, 2010;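 active means B-score under library mean minus 3 SD, initial fluorescence not abnormally high, positive integrated signal ratio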;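 further: B-score derived from integrated fluorescence ratio over the kinetic read; more negative B-score means stronger inhibition of depolarization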
TRPC4 spec 2 = mouse TRPC4 off-target activity of TRPC6 inhibitors, second screen. shares compounds with TRPC6 inhibitor. HEK293 TRPC4/MOR, membrane potential dye fluorescence; channel activated by saturating DAMGO dose. inhibition, % at 10 µM. actives 42% (n = 920);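 active means compounds whose fluorescence signal differed from control wells by over 3 SD, either direction, in both duplicate plates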
TRPC4 spec = mouse TRPC4 modulation by TRPC6 hits, confirmation, selectivity assay for TRPC6 inhibitor project, cell-based, HEK293 TRPC4/mu-opioid, membrane potential dye; activity change, negative = inhibition, % at 10 µM; shares compounds with TRPC6 inhibitor; membrane potential fluorescence; actives 61% (n = 920); AID 2777, 2010;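 active means rise or fall in signal beyond 3 SD of buffer-only wells in both replicate plates, either sign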;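 further: integrated kinetic ratio of fluorescence range over baseline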
HEK293 MPD ctr 2-1 = nonspecific membrane potential effects, parental HEK293, confirmation, counter-screen for TRPC6 inhibitor project, cell-based, second counter screen | parental HEK293 membrane potential dye fluorescence; maximal acetylcholine challenge after compound addition | actives 31% (n = 920) | shares compounds with TRPC6 inhibitor | signal change vs control, % at 10 µM | AID 2779, 2010;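 active means membrane potential signal moving either way by over 3 SD of the maximum-effect control, in both duplicate plates, meaning non-specific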
HEK293 MPD ctr-1 = membrane potential modulation in parental HEK293, confirmation, counter-screen for TRPC6 inhibitor project, cell-based | AID 2780, 2010 | actives 60% (n = 920) | parental HEK293 membrane potential dye fluorescence | membrane potential signal change, % at 10 µM | shares compounds with TRPC6 inhibitor;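 active means membrane potential signal shifting up or down by more than 3 SD of buffer-only wells, on both duplicate plates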
HEK293 MPD ctr-2 = parental HEK293 membrane potential modulation, confirmation, counter-screen for TRPC6 modulator project, cell-based; shares compounds with TRPC6 inhibitor; membrane potential dye fluorescence; membrane potential signal change, % at 10 µM; actives 51% (n = 2,400);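 active means membrane potential signal moves up or down beyond 5 SD from buffer-only wells, on both duplicate plates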
HEK293 MPD ctr 2-2 = parental HEK293 nonspecific activity of TRPC6 modulators, second screen. AID 488926. shares compounds with TRPC6 inhibitor. actives 14% (n = 2,400). inhibition, % at 10 µM. membrane potential dye fluorescence; after compound, maximal acetylcholine stimulation;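 active means membrane potential signal drops by more than 5 SD from the mean control signal, in both duplicate plates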;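 further: plate controls were acetylcholine ECmax control wells for no effect and buffer only wells for full effect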
TRPC4 ctr mod = TRPC4 modulation by TRPC6 hit compounds, confirmation, selectivity assay for TRPC6 modulator project, cell-based, HEK293 TRPC4/mu-opioid, membrane potential dye, mouse; percent change from control (negative = decrease, positive = increase), % at 10 µM; AID 488927, 2010; actives 69% (n = 2,400); membrane potential fluorescence; shares compounds with TRPC6 inhibitor;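 active means membrane potential signal moved up or down beyond 5 SD of buffer control wells, in both duplicate plates, actives on both sides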;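 further: plate controls were assay buffer wells for no effect and DAMGO maximal-effect wells for full effect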
TRPC4 ctr inh 2 = second check of whether TRPC6 modulators also affect mouse TRPC4; shares compounds with TRPC6 inhibitor; HEK293 TRPC4/mu-opioid, membrane potential dye fluorescence; stimulated with maximal-effect DAMGO; inhibition, % at 10 µM; actives 55% (n = 2,400); AID 488928;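 active means drop in membrane potential signal beyond 5 SD of the control wells in both duplicate plates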;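 further: TRPC4 counter screen for TRPC6 hits run under conditions tuned for TRPC6 not TRPC4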
TRPC6 block conf = mouse TRPC6 channel inhibitors, confirmation, HEK293 cells, membrane potential dye, duplicate | shares compounds with TRPC6 inhibitor | ACh-evoked depolarization | inhibition, % at 10 µM | actives 43% (n = 3,300) | AID 488960, 2010;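 active means fluorescence ratio falls more than 5 SD below the full-stimulation control mean, in both duplicate runs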;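 further: integrated fluorescence ratio of peak minus minimum over baseline after agonist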
TRPC6 act conf = mouse TRPC6 channel activators, confirmation, HEK293 cells, membrane potential dye, duplicate | shares compounds with TRPC6 inhibitor | HEK293-TRPC6 membrane potential dye fluorescence, FDSS | activation, % at 10 µM | actives 11% (n = 2,800) | AID 488961, 2010;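 active means ratio signal rise beyond 5 SD above unstimulated control wells' mean, seen in both duplicate runs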;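 further: plate controls were buffer EC0 wells for no effect and acetylcholine ECmax response for full effect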
The depositor's hits bear a star. Sampled rows, rich in hits. Any-hit rate of the full collection: about 2.3%.

Screening COc1ccc(CCn2c(=N)c(C(=O)NCCN3CCOCC3)cc3c(=O)n4ccccc4nc32)cc1OC returned TRPC6 act inactive, TRPC4 act inactive, TRPC4 block inactive, TRPC4 PAM inactive, TRPC6 inhibitor -5.59*, HEK293 MPD ctr-2 151.5%*, HEK293 MPD ctr 2-2 109.0%*, TRPC4 ctr mod 54.0%*, TRPC4 ctr inh 2 44.5%* and TRPC6 block conf 63.5%*.
For COc1ccccc1/C=C/CN1CCC(Oc2ccc(C(=O)N3CCCCC3)cc2)CC1 the results were TRPC6 act inactive, TRPC4 act inactive, TRPC4 block inactive, TRPC4 PAM inactive, TRPC6 inhibitor -5.76*, HEK293 MPD ctr-2 240.0%*, HEK293 MPD ctr 2-2 inactive, TRPC4 ctr mod 21.5%*, TRPC4 ctr inh 2 79.5%* and TRPC6 block conf 51.0%*.
Screening CCOC(=O)C1=C(Nc2ccc(Cl)cc2)OCC1=O returned TRPC6 act inactive, TRPC4 act inactive, TRPC4 block inactive, TRPC4 PAM inactive and TRPC6 inhibitor inactive.
For Clc1ccc(-[n+]2c(-c3cccc(Br)c3)[nH]c3nc4ccccc4nc32)cc1 the results were TRPC6 act inactive, TRPC4 act inactive, TRPC4 block inactive, TRPC4 PAM inactive, TRPC6 inhibitor -5.06*, HEK293 MPD ctr-2 inactive, HEK293 MPD ctr 2-2 inactive, TRPC4 ctr mod inactive, TRPC4 ctr inh 2 37.5%*, TRPC6 block conf inactive and TRPC6 act conf inactive.
`CCN(CC)CCNC(=O)c1ccc(NC(=O)c2cccc(S(=O)(=O)Nc3ccc(C)cc3)c2)cc1` gave TRPC6 act inactive, TRPC4 act inactive, TRPC4 block inactive, TRPC4 PAM inactive, TRPC6 inhibitor -9.71*, TRPC4 spec 2 inactive, TRPC4 spec inactive, HEK293 MPD ctr 2-1 41.0%*, HEK293 MPD ctr-1 inactive, TRPC6 block conf 56.1%* and TRPC6 act conf inactive.
For CN(C)CCCN(C(=O)c1ccc([N+](=O)[O-])s1)c1nc2cc3c(cc2s1)OCCO3 the results were TRPC6 act inactive, TRPC4 act inactive, TRPC4 block inactive, TRPC4 PAM inactive and TRPC6 inhibitor inactive.
COc1ccc(NCc2nnc(-c3ccccc3)o2)cc1 was read as TRPC6 act inactive, TRPC4 act inactive, TRPC4 block inactive, TRPC4 PAM inactive and TRPC6 inhibitor inactive.
Screening CCC(C)c1ccccc1OCCCNC1CCCC1 (stereo not given) returned TRPC6 act inactive, TRPC4 act inactive, TRPC4 block inactive, TRPC4 PAM inactive, TRPC6 inhibitor -5*, HEK293 MPD ctr-2 232.5%*, HEK293 MPD ctr 2-2 inactive, TRPC4 ctr mod 57.5%*, TRPC4 ctr inh 2 58.0%* and TRPC6 block conf 44.5%*.
`Cc1cc(NC(=O)CCC(=O)N(CC(=O)NCC2CCCO2)c2ccc(C)c(C)c2)no1` (stereo not given) gave TRPC6 act inactive, TRPC4 act inactive, TRPC4 block inactive, TRPC4 PAM inactive and TRPC6 inhibitor inactive.
`Cc1ccc(S(=O)(=O)N2CCN(C(=O)C3=COCCO3)CC2)cc1C` gave TRPC6 act inactive, TRPC4 act inactive, TRPC4 block inactive, TRPC4 PAM inactive, TRPC6 inhibitor -6.99*, TRPC4 spec 2 inactive, TRPC4 spec -0.7%*, HEK293 MPD ctr 2-1 inactive, HEK293 MPD ctr-1 inactive, TRPC6 block conf inactive and TRPC6 act conf inactive.
Screening CN1CCN(c2ccccc2NC(=O)c2cc3ccccc3o2)CC1 returned TRPC6 act inactive, TRPC4 act inactive, TRPC4 block inactive, TRPC4 PAM inactive, TRPC6 inhibitor -12.8*, TRPC4 spec 2 25.0%*, TRPC4 spec -21.8%*, HEK293 MPD ctr 2-1 inactive, HEK293 MPD ctr-1 -212.0%*, TRPC6 block conf 71.9%* and TRPC6 act conf inactive.
O=C(Nc1ccc(N2CCOCC2)cc1)c1ccc(Cl)nc1 was read as TRPC6 act inactive, TRPC4 act inactive, TRPC4 block inactive, TRPC4 PAM inactive and TRPC6 inhibitor inactive.
For O=C(CC(NC(=O)C(F)(F)F)c1ccccc1)Nc1nnc(CCc2ccccc2)s1 (stereo not given) the results were TRPC6 act inactive, TRPC4 act inactive, TRPC4 block inactive, TRPC4 PAM inactive and TRPC6 inhibitor inactive.
